# Rows were chosen to be rich in hits. Some 3.5% of all compounds tested hit in one or more screens of this group.
# MrgX1 antag = antagonists of human MrgX1 receptor, primary screen, HEK293 cells, Fluo-4 calcium flux. Mas-related G-protein coupled receptor member X1 (Homo sapiens), Q96LB2. BAM8-22 antagonism; stronger effect = lower value. B-score at 10 µM. actives 1.3% (n = 310,000). AID 588676, 2011;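 active = calcium-response B-score plate-corrected more than 3 library SD below zero, starting fluorescence within 5 deviations, no agonist response on first addition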;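 also: peak minus trough fluorescence over baseline after final BAM8-22 challenge near maximal dose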
# Target sequence (Q96LB2 whole entry, looked up): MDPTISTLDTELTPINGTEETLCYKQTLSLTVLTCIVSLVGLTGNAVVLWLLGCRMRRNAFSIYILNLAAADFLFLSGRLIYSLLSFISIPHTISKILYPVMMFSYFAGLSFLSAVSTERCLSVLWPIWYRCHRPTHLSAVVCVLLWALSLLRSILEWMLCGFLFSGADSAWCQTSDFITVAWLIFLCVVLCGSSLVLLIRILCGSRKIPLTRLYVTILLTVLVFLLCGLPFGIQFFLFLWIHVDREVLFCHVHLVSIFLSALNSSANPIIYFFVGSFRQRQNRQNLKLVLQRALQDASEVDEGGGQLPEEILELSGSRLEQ
# RGS4 pot = RGS4 potentiators or activators, primary screen, cell-based, HEK293 M3R inducible RGS4, calcium flux. actives 0.92% (n = 310,000). carbachol calcium flux Fluo4; stronger effect = lower value. AID 463111, 2010. B-score at 10 µM;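 active = B-score of the integrated calcium signal more than 4 SD below the library mean, with starting fluorescence not abnormally high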;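 also: negative B-score means reduced calcium response which marks RGS4 activation or potentiation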
#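 test system = M3R-expressing HEK293 line, RGS4 induced by doxycycline | probe or stimulus = carbachol at ECmax as muscarinic agonist stimulus | timing = dye loading 30 min 37 °C, buffer rest 30 min RT | signal = calcium dye Fluo4 fluorescence | evaluation = B score from integrated fluorescence ratio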
# MrgX1 agonist = agonists of human MrgX1 receptor, primary screen, HEK293 cells, Fluo-4 calcium flux; actives 0.44% (n = 310,000); B-score at 10 µM; Fluo-4 calcium fluorescence, agonist mode; stronger effect = higher value;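 active = calcium response B-score plate-corrected fluorescence ratio at least 3 library SD, with starting fluorescence B-score inside 5 SD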
#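 Material – MrgX1-expressing HEK293 cells · Input – 15,000 cells seeded per well · Dosing – compound as first of three additions · Times – overnight seeding, then 1 h dark dye loading · Measured by – kinetic Fluo-4 NW fluorescence of intracellular calcium · Read-out – B-scored fluorescence response ratio · Benchmarks – positive and negative control wells on each plate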
# RGS4 block = RGS4 inhibitors, primary screen, cell-based, HEK293 M3R inducible RGS4, calcium flux. Fluo-4 calcium flux; stronger effect = higher value; triggered by carbachol at its EC20. B-score at 10 µM. actives 0.45% (n = 310,000);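 active = B-score, a plate-corrected calcium signal, over three deviations above library mean, with baseline fluorescence within five deviations of library mean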;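 also: RGS4 expression induced by doxycycline in cells with stable M3 receptor; B-score is computed from the integrated fluorescence ratio over baseline after carbachol; higher B-score means a larger calcium signal and so more RGS4 inhibition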
# Target sequence (P49798 whole entry, looked up): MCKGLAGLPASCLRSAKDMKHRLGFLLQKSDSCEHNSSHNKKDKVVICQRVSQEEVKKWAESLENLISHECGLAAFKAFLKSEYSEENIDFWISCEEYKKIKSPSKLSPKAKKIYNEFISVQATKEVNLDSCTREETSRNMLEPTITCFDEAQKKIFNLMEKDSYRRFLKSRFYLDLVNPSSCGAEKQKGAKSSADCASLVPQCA
# MrgX1 allo act = positive allosteric modulators of MrgX1, primary screen, HEK293 cells, Fluo-4 calcium flux; actives 0.63% (n = 310,000); B-score at 10 µM; AID 588675, 2011; FDSS; stronger effect = higher value;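 active = plate-corrected calcium response at least 3 library SD above typical, normal starting fluorescence, not activating the receptor alone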;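 also: compound read alongside a low EC10 to EC30 dose of BAM8-22 agonist; peak minus trough fluorescence over baseline measured at the second addition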
# MrgX1 ant reconf = MrgX1 receptor antagonists, duplicate retest, confirmation, HEK293 cells, Fluo-4 calcium flux. shares compounds with MrgX1 antag. BAM8-22 calcium flux; stronger effect = lower value. remaining BAM8-22 calcium response % of control (stronger effect = lower value), % at 10 µM. actives 19% (n = 2,300);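 active = remaining agonist calcium response no higher than 100% minus 3 SD of agonist-only control wells, with starting fluorescence near control levels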;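 also: agonist BAM8-22 given at a near maximal EC90 to ECmax level; peak minus minimum fluorescence divided by baseline after agonist addition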
# HEK293 Ca flux = nonspecific calcium signal in parental HEK293, confirmation, counter-screen for MrgX1 antagonist project, parental HEK293 cells, Fluo-4 calcium flux; fluorescence ratio F(max-min)/F0 at 10 µM; actives 2% (n = 4,000); shares compounds with MrgX1 antag; Fluo-4 calcium fluorescence, FDSS;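 active = duplicate-averaged calcium fluorescence ratio at least three times the standard deviation of buffer wells, a nonspecific response in parental cells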
# HEK293 Ca counter = calcium response in parental HEK293 cells, primary screen, counter-screen for MrgX1 allosteric activator project, cell-based, Fluo-4 calcium flux, duplicate; shares compounds with MrgX1 antag; AID 624114, 2012; fluorescence ratio F(max-min)/F0 at 10 µM; Fluo-4 fluorescence ratio; stronger effect = higher value; actives 0.4% (n = 4,000);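 active = calcium fluorescence ratio, averaged over duplicates, at least 3 SD of the buffer-well ratio, meaning a nonspecific response in receptor-free cells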;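 also: untransfected parental HEK293 lacking MrgX1 used as counterscreen for MrgX1 allosteric activators; fluorescence change taken during the second addition on a kinetic imager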
# HEK293 Ca cntr2 = calcium response in parental HEK293 cells, primary screen, counter-screen for MrgX1 agonist project, cell-based, Fluo-4 calcium flux, duplicate, agonist mode | AID 624115, 2012 | shares compounds with MrgX1 antag | actives 8.7% (n = 4,000) | fluorescence ratio F(max-min)/F0 at 10 µM | Fluo-4 calcium fluorescence (FDSS); stronger effect = higher value;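 active = calcium fluorescence ratio at least three times the spread of buffer wells, meaning a non-specific response in parental cells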
# * hit, by the source's call; i = inactive; · = no result shown; ! = a repeat was not active.
SMILES,MrgX1 antag,RGS4 pot,MrgX1 agonist,RGS4 block,MrgX1 allo act,MrgX1 ant reconf,HEK293 Ca flux,HEK293 Ca counter,HEK293 Ca cntr2
CCOc1ccccc1C(=O)NC(C)c1ccc2c(c1)OCO2 (configuration not stated),-5.3*,i,i,i,i,i,i,i,i
CCCCNc1nc(CC(C)=O)ns1,-6.6*,i,i,i,i,i,i,i,i
CCC(Sc1nc2ncccc2[nH]1)C(=O)NCCc1ccccc1 (configuration not stated),-8.7*,i,i,i,i,i,i,i,i
N#CC1=C(N)Oc2cc(N)ccc2C1c1ccc(Cl)cc1 (configuration not stated),i,i,i,i,i,·,·,·,·
COc1ccccc1NC(=O)N1CCC(NC(=O)C2CCCCC2)CC1,-8.2*,i,i,i,i,i,i,i,i
COc1ccccc1/C=C/C(=O)N1CCc2cc(OC)c(OC)cc2C1C (configuration not stated),i,i,i,i,i,·,·,·,·
CCN1CCN(CC(=O)Nc2c(OC)cccc2OC)CC1,i,i,i,i,i,·,·,·,·
COc1ccc(C(=O)N[C@H](C(=O)OCC(=O)NC(=O)c2cccn2C)C(C)C)cc1,-4.8*,i,i,i,i,i,i,i,i
Cc1ccc2sc(NC(=O)CSc3nc(C)cc(C)c3C#N)nc2c1,-6.4*,i,i,i,i,i,i,i,i
COc1cccc(-c2nnn(CC(=O)N(CC(C)C)C3CCS(=O)(=O)C3)n2)c1 (configuration not stated),i,i,i,i,i,·,·,·,·
COc1ccc(C(=O)NC(C)CCCC(C)(C)O)cc1OC1CCN(C(C)=O)CC1 (configuration not stated),i,i,i,i,i,·,·,·,·
CN(Cc1ccco1)S(=O)(=O)c1cc(F)ccc1CN1C(=O)c2cccnc2C1=O,-4.9*,i,i,i,i,i,i,i,i
COc1ccc(C(c2nnnn2Cc2ccccc2)N2CCN(c3ccccc3)CC2)cc1 (configuration not stated),i,i,i,i,i,·,·,·,·
CC(=O)NC(=S)Nc1ccccc1C(=O)NC1CCCCC1,-8.3*,i,i,i,i,i,i,i,i
COc1ccc(C(=O)NCc2ccc3c(c2)OCO3)c(OC)c1,i,i,i,i,i,·,·,·,·
Cc1ccccc1OCC(=O)Nc1cc(Cl)ccc1Oc1ccccc1,i,i,i,i,i,·,·,·,·
O=C(Nc1ccc(N2CCN(Cc3ccccc3)CC2)cc1)c1ccco1,i,i,i,i,i,·,·,·,·
COc1ccc(S(=O)(=O)Nc2ccccc2-c2nc3ccccc3[nH]c2=O)cc1,i,i,i,i,i,·,·,·,·
NCCSC1CC(=O)N(c2ccc(Cl)c(Cl)c2)C1=O (configuration not stated),i,i,i,i,i,·,·,·,·
O=S(=O)(NC1CCCCC1N1CCN(c2ccccc2F)CC1)c1ccc(Cl)cc1 (configuration not stated),-9.6*,i,i,i,i,i,i,i,i
CC(NC(=O)C1CCC(CNS(=O)(=O)c2ccccc2)CC1)c1ccccc1 (configuration not stated),i,i,i,i,i,·,·,·,·
O=C(CSc1nncc(=O)[nH]1)NC1CCCCC1,i,i,i,i,i,·,·,·,·
Cc1cc([N+](=O)[O-])ccc1NC(=O)Nc1ccc(F)cc1F,i,i,i,i,i,·,·,·,·
COc1cccc(NC(=O)CNC(=O)c2ccc(C)cc2)c1,-9.1*,i,i,i,i,i,i,i,i
CN(Cc1ccccc1F)Cc1cc(=O)oc2cc(O)c(Cl)cc12,i,i,i,i,i,·,·,·,·
SMILES,MrgX1 antag,RGS4 pot,MrgX1 agonist,RGS4 block,MrgX1 allo act,MrgX1 ant reconf,HEK293 Ca flux,HEK293 Ca counter,HEK293 Ca cntr2
Fc1ccccc1NC(=S)Nc1ccc(Br)cc1,-6.1*,i,i,i,i,71%*,i,i,i
Cc1ccccc1N1CCN(C2CCCN(C(=O)c3cc[n+]([O-])cc3)C2)CC1 (configuration not stated),i,i,i,i,i,·,·,·,·
O=C(Cc1ccc(Cl)cc1)Nc1ccc(N2CCCC2)cc1,-5.3*,·,i,·,i,i,i,i,i
COC(=O)C1CCN(C(=O)C(C)Oc2ccc(Cl)cc2Cl)CC1 (configuration not stated),-9.9*,i,i,i,i,i,i,i,i
COc1cc(OC)c(C2N(C)c3ccccc3N2C)cc1OC,i,i,i,i,i,·,·,·,·
COc1ccccc1N1CCN(C(=O)C2CCCO2)CC1 (configuration not stated),-8.2*,i,i,i,i,i,i,i,i
O=[N+]([O-])c1cc(C(F)(F)F)ccc1NCCNC(=S)Nc1ccc(Cl)cc1,-11*,-7.1*,i,i,i,72%*,i,i,i
Cc1ccccc1NC(=S)NCc1ccc2c(c1)cc(C)n2C,-5.3*,i,i,i,i,i,i,i,i
C=CCn1c(C)cc(C(=O)CSc2nc3ccccc3[nH]2)c1C,-6.7*,i,i,i,i,71%*,i,i,i
Cc1ccc(S(=O)(=O)n2c(C)nc3ccccc32)cc1,i,i,i,i,i,·,·,·,·

# Screening results from PubChem.
